Laboratory results taken from ChEMBL document CHEMBL2062435, “Synthesis and in vitro antibacterial activity of gemifloxacin derivatives containing a substituted benzyloxime moiety” (2012).

What follows are compounds tested on Klebsiella pneumoniae (assay: Antimicrobial activity against extended spectrum beta-lactamases-producing Klebsiella pneumoniae 10-3 after 18-24 hrs by two-fold serial dilution method).
Assay type: functional
Outline: (§1)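 Agar-medium twofold serial dilution against Gram-positive and Gram-negative strains; MIC taken as the lowest compound concentration giving complete inhibition of bacterial growth after incubation at 35 °C for 18-24 h.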

SMILES	MIC
COc1cc(CO/N=C2\CN(c3nc4c(cc3F)c(=O)c(C(=O)O)cn4C3CC3)CC2CN)ccc1OC(F)F.CS(=O)(=O)O (racemic)	> 128 µg/mL

These compounds were tested on Enterococcus faecalis (assay: Antimicrobial activity against Enterococcus faecalis 10-7 after 18-24 hrs by two-fold serial dilution method).
Assay type: functional
Outline: as §1

SMILES	MIC
COc1cc(CO/N=C2\CN(c3nc4c(cc3F)c(=O)c(C(=O)O)cn4C3CC3)CC2CN)ccc1OC(F)F.CS(=O)(=O)O (racemic)	4 µg/mL

The compounds below were run on Enterococcus faecium (assay: Antimicrobial activity against Enterococcus faecium 10-5 after 18-24 hrs by two-fold serial dilution method).
Assay type: functional
Outline: as §1

SMILES	MIC
COc1cc(CO/N=C2\CN(c3nc4c(cc3F)c(=O)c(C(=O)O)cn4C3CC3)CC2CN)ccc1OC(F)F.CS(=O)(=O)O (racemic)	8 µg/mL

What follows are compounds tested on Streptococcus pneumoniae (assay: Antimicrobial activity against extended spectrum beta-lactamases-producing Streptococcus pneumoniae 10-1 after 18-24 hrs by two-fold serial dilution method).
Assay type: functional
Outline: as §1

SMILES	MIC
COc1cc(CO/N=C2\CN(c3nc4c(cc3F)c(=O)c(C(=O)O)cn4C3CC3)CC2CN)ccc1OC(F)F.CS(=O)(=O)O (racemic)	0.25 µg/mL

What follows are compounds tested on Staphylococcus epidermidis (assay: Antimicrobial activity against extended spectrum beta-lactamases-producing methicillin-sensitive Staphylococcus epidermidis 10-13 after 18-24 hrs by two-fold serial dilution method).
Assay type: functional
Outline: as §1

SMILES	MIC
COc1cc(CO/N=C2\CN(c3nc4c(cc3F)c(=O)c(C(=O)O)cn4C3CC3)CC2CN)ccc1OC(F)F.CS(=O)(=O)O (racemic)	8 µg/mL

The compounds below were run on Escherichia coli (assay: Antimicrobial activity against Escherichia coli 10-2 after 18-24 hrs by two-fold serial dilution method).
Assay type: functional
Outline: as §1

SMILES	MIC
COc1cc(CO/N=C2\CN(c3nc4c(cc3F)c(=O)c(C(=O)O)cn4C3CC3)CC2CN)ccc1OC(F)F.CS(=O)(=O)O (racemic)	16 µg/mL

The compounds below were run on Klebsiella pneumoniae (assay: Antimicrobial activity against Klebsiella pneumoniae 10-2 after 18-24 hrs by two-fold serial dilution method).
Assay type: functional
Outline: as §1

SMILES	MIC
COc1cc(CO/N=C2\CN(c3nc4c(cc3F)c(=O)c(C(=O)O)cn4C3CC3)CC2CN)ccc1OC(F)F.CS(=O)(=O)O (racemic)	> 128 µg/mL

These compounds were tested on Escherichia coli (assay: Antimicrobial activity against Escherichia coli ATCC 25922 after 18-24 hrs by two-fold serial dilution method).
Assay type: functional
Outline: as §1

SMILES	MIC
COc1cc(CO/N=C2\CN(c3nc4c(cc3F)c(=O)c(C(=O)O)cn4C3CC3)CC2CN)ccc1OC(F)F.CS(=O)(=O)O (racemic)	0.06 µg/mL

What follows are compounds tested on Escherichia coli (assay: Antimicrobial activity against Escherichia coli 10-1 after 18-24 hrs by two-fold serial dilution method).
Assay type: functional
Outline: as §1

SMILES	MIC
COc1cc(CO/N=C2\CN(c3nc4c(cc3F)c(=O)c(C(=O)O)cn4C3CC3)CC2CN)ccc1OC(F)F.CS(=O)(=O)O (racemic)	> 128 µg/mL

These compounds were tested on Pseudomonas aeruginosa (assay: Antimicrobial activity against extended spectrum beta-lactamases-producing Pseudomonas aeruginosa 10-15 after 18-24 hrs by two-fold serial dilution method).
Assay type: functional
Outline: as §1

SMILES	MIC
COc1cc(CO/N=C2\CN(c3nc4c(cc3F)c(=O)c(C(=O)O)cn4C3CC3)CC2CN)ccc1OC(F)F.CS(=O)(=O)O (racemic)	32 µg/mL

Each compound was assayed on Staphylococcus epidermidis (assay: Antimicrobial activity against extended spectrum beta-lactamases-producing methicillin-resistant Staphylococcus epidermidis 10-10 after 18-24 hrs by two-fold serial dilution method).
Assay type: functional
Outline: (§2)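 Agar twofold serial dilution MIC against clinical isolates. MIC was taken as the lowest concentration giving complete inhibition of bacterial growth after incubation at 35 °C for 18-24 h.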

SMILES	MIC
COc1cc(CO/N=C2\CN(c3nc4c(cc3F)c(=O)c(C(=O)O)cn4C3CC3)CC2CN)ccc1OC(F)F.CS(=O)(=O)O (racemic)	2 µg/mL

These compounds were tested on Klebsiella pneumoniae (assay: Antimicrobial activity against extended spectrum beta-lactamases-producing Klebsiella pneumoniae 10-2 after 18-24 hrs by two-fold serial dilution method).
Assay type: functional
Outline: as §1

SMILES	MIC
COc1cc(CO/N=C2\CN(c3nc4c(cc3F)c(=O)c(C(=O)O)cn4C3CC3)CC2CN)ccc1OC(F)F.CS(=O)(=O)O (racemic)	> 128 µg/mL

What follows are compounds tested on Staphylococcus aureus (assay: Antimicrobial activity against extended spectrum beta-lactamases-producing methicillin-resistant Staphylococcus aureus 10-11 after 18-24 hrs by two-fold serial dilution method).
Assay type: functional
Outline: as §2

SMILES	MIC
COc1cc(CO/N=C2\CN(c3nc4c(cc3F)c(=O)c(C(=O)O)cn4C3CC3)CC2CN)ccc1OC(F)F.CS(=O)(=O)O (racemic)	2 µg/mL

These compounds were tested on Staphylococcus epidermidis (assay: Antimicrobial activity against extended spectrum beta-lactamases-producing methicillin-sensitive Staphylococcus epidermidis 10-15 after 18-24 hrs by two-fold serial dilution method).
Assay type: functional
Outline: as §1

SMILES	MIC
COc1cc(CO/N=C2\CN(c3nc4c(cc3F)c(=O)c(C(=O)O)cn4C3CC3)CC2CN)ccc1OC(F)F.CS(=O)(=O)O (racemic)	4 µg/mL

The compounds below were run on Streptococcus pneumoniae (assay: Antimicrobial activity against extended spectrum beta-lactamases-producing Streptococcus pneumoniae 10-4 after 18-24 hrs by two-fold serial dilution method).
Assay type: functional
Outline: as §1

SMILES	MIC
COc1cc(CO/N=C2\CN(c3nc4c(cc3F)c(=O)c(C(=O)O)cn4C3CC3)CC2CN)ccc1OC(F)F.CS(=O)(=O)O (racemic)	2 µg/mL

These compounds were tested on Klebsiella pneumoniae (assay: Antimicrobial activity against Klebsiella pneumoniae 10-3 after 18-24 hrs by two-fold serial dilution method).
Assay type: functional
Outline: as §1

SMILES	MIC
COc1cc(CO/N=C2\CN(c3nc4c(cc3F)c(=O)c(C(=O)O)cn4C3CC3)CC2CN)ccc1OC(F)F.CS(=O)(=O)O (racemic)	8 µg/mL

Each compound was assayed on Escherichia coli (assay: Antimicrobial activity against Escherichia coli 10-3 after 18-24 hrs by two-fold serial dilution method).
Assay type: functional
Outline: as §1

SMILES	MIC
COc1cc(CO/N=C2\CN(c3nc4c(cc3F)c(=O)c(C(=O)O)cn4C3CC3)CC2CN)ccc1OC(F)F.CS(=O)(=O)O (racemic)	16 µg/mL

The compounds below were run on Pseudomonas aeruginosa (assay: Antimicrobial activity against extended spectrum beta-lactamases-producing Pseudomonas aeruginosa 10-20 after 18-24 hrs by two-fold serial dilution method).
Assay type: functional
Outline: as §1

SMILES	MIC
COc1cc(CO/N=C2\CN(c3nc4c(cc3F)c(=O)c(C(=O)O)cn4C3CC3)CC2CN)ccc1OC(F)F.CS(=O)(=O)O (racemic)	8 µg/mL
